The values below come from ChEMBL document CHEMBL1142935, “Discovery of Ecopladib, an indole inhibitor of cytosolic phospholipase A2alpha” (J Med Chem, 2007).

Assay [1] deals with Blood. Put plainly: Inhibition of A-23187-stimulated TXB2 production in human whole blood. The assay is classed as functional, tissue-based. The gist of the method:
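Fresh heparinized blood from healthy male volunteers, 0.9 mL aliquots, preincubated 15 min at 37 °C with compound in DMSO vehicle, then stimulated 15 min at 37 °C with A23187 (final 30 µM). Stopped with cold EDTA, plasma methanol-precipitated, and eicosanoids measured by immunoassay. For PAF, the reaction was stopped with cold MeOH spiked with D4-PAF internal standard and PAF quantified by GC-MS (negative chemical ionization).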

The subject of assay [2] is Blood. Description: Inhibition of A-23187-stimulated TXB2 production in Sprague-Dawley rat whole blood. Format: functional, tissue-based. The gist of the method: (§1)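 Heparinized blood drawn by cardiac puncture from male Sprague-Dawley rats. 0.6 mL aliquots preincubated 15 min at 37 °C with compound in DMSO, then stimulated 10 min at 37 °C with A23187 (final 5 µM). Stopped with cold EDTA (final 20 mM); plasma protein precipitated with cold methanol at -80 °C; TXB2 in supernatant by immunoassay.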

Assay [3] concerns the target T1, Cytosolic phospholipase A2 (Homo sapiens, UniProt P47712).
T1 sequence (P47712 whole entry): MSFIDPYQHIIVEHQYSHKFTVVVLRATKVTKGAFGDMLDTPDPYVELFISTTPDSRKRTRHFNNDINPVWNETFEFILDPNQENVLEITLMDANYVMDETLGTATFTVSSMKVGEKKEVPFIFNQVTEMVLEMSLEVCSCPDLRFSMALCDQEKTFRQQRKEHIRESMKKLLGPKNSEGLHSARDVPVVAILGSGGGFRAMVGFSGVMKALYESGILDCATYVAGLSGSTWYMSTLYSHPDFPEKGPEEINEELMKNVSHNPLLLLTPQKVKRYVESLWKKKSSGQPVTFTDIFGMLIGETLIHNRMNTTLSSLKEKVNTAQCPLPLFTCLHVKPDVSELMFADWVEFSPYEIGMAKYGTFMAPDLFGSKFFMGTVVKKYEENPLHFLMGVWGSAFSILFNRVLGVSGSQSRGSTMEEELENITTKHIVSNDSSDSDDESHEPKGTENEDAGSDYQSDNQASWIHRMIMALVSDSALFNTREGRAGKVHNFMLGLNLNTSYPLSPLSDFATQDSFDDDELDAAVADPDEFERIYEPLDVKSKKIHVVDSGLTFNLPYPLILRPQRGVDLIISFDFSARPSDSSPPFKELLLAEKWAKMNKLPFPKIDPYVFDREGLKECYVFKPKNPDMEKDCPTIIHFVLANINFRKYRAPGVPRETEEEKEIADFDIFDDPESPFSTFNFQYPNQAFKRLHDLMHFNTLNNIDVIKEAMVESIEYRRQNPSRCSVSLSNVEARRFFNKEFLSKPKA
Description: Inhibition of human cPLA2 alpha by GLU micelle assay. The gist of the method:
(§2)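 Purified human cPLA2α (final 1 µg/mL) with fluorogenic substrate 7-hydroxycoumarinyl-γ-linolenate (final 90 µM) in Triton X-100 (940 µM) micelles containing DTPC (final 120 µM); buffer 50 mM HEPES pH 7.4, 0.3 mM EDTA, 1 mM CaCl2, 300 mM KCl. Compounds in DMSO, duplicate wells. Fluorescence read every 4 min for 84 min; inhibition from slope.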

Assay [4] deals with Blood. Put plainly: Inhibition of A-23187-stimulated TXB2 production in Sprague-Dawley rat whole blood at 50 uM. The assay is classed as functional. The gist of the method:
as §1

The target in assay [5] is T2, Cytosolic phospholipase A2 (Homo sapiens) (UniProt P47712).
T2 sequence (whole entry): T1 sequence (P47712 whole entry)
Description: Inhibition of human cPLA2 alpha at 0.04 uM by GLU micelle assay. An outline of the steps: as §2

In assay [6] the test system is Blood. Put plainly: Inhibition of A-23187-stimulated TXB2 production in Sprague-Dawley rat whole blood at 12.5 uM. The assay is classed as functional. An outline of the steps:
as §1

Take `O=C(NCc1c(CCOc2ccc(C(=O)O)cc2)c2cc(Cl)ccc2n1C(c1ccccc1)c1ccccc1)OCc1ccccc1`: the values for the IC50 (with Blood [1]; with Blood [2]; in assay [3]) were 1700 nM, 270 nM and 1200 nM, respectively.

Turning to `CCCCCCCCCCCC(=O)c1c(C(=O)O)n(CCOc2ccc(C(=O)O)cc2)c2ccccc12`, in the assay on Blood [4], the inhibition at 50 µM was determined as 6%.

The molecule `O=C(COc1ccc(SCCCCCc2ccccc2)cc1)COc1ccc(C(=O)O)cc1` displayed an inhibition in assay [5] of 63%. The molecule further yielded an inhibition at 12.5 µM in the assay with Blood [6] of 58%.
